Measured values published in ChEMBL document CHEMBL1764975, “A new DNA gyrase inhibitor subclass of the cyclothialidine family based on a bicyclic dilactam-lactone scaffold. Synthesis and antibacterial properties” (J Med Chem, 2011).
≈ marks a conversion by molar mass, not a printed value.

Tests used:
Staphylococcus aureus [1] = assay: Antimicrobial activity against Staphylococcus aureus Smith infected in iv dosed septicaemia Swiss albino mouse model after 4 days; type: functional; details: 96 h
In short: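 Septicaemia model in mice infected with S. aureus Smith, compound given iv. In experiments with 0-1 survivors among 5-10 control mice, ED₅₀ (mg/kg) taken as lowest dose giving 3-5 survivors out of 5 infected mice.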

Escherichia coli [2] = assay: Antimicrobial activity against Escherichia coli 25922 after 18 hrs by agar dilution method; type: functional; details: Escherichia coli, 25922, 18 h
In short: (§1)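 Agar dilution on Mueller-Hinton medium, inoculum 10⁴ CFU/spot; MIC is the minimum inhibitory concentration against the named strain.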

[3] = system: Stenotrophomonas maltophilia; assay: Antimicrobial activity against Xanthomonas maltophilia IAC 739 after 18 hrs by agar dilution method; type: functional; details: IAC 739, 18 h; in short: as §1
Streptococcus pyogenes = assay: Antimicrobial activity against Streptococcus pyogenes b15 after 18 hrs by agar dilution method; type: functional; details: b15, 18 h; in short: as §1
Staphylococcus aureus [4] = assay: Antimicrobial activity against multidrug-resistant Staphylococcus aureus after 18 hrs by agar dilution method; type: functional
In short: (§2)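 Agar dilution on Mueller-Hinton agar, inoculum 10⁴ CFU/spot, against panels of multiresistant clinical strains (S. aureus 11, E. faecalis 16, E. faecium 23). MIC_50/90 in μg/mL taken as the minimum concentration inhibiting at least 50% or 90% of the strains tested.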

Enterococcus faecalis [5] = assay: Antimicrobial activity against multidrug-resistant Enterococcus faecalis after 18 hrs by agar dilution method; type: functional; in short: as §2
Enterococcus faecium = assay: Antimicrobial activity against multidrug-resistant Enterococcus faecium after 18 hrs by agar dilution method; type: functional; in short: as §2
Escherichia coli [6] = assay: Inhibition of Escherichia coli DNA gyrase A2B2 complex after 30 mins by supercoiling assay
Staphylococcus aureus [7] = assay: (§3) Antimicrobial activity against Staphylococcus aureus Smith after 18 hrs by agar dilution method; type: functional; in short: as §1
Staphylococcus aureus [8] = assay: Antimicrobial activity against Staphylococcus aureus ATCC 25923 after 18 hrs by agar dilution method; type: functional; details: ATCC 25923, 18 h; in short: as §1
Staphylococcus aureus [9] = assay: as §3; type: functional; in short: as §1; remark: listed apart in the source
[10] = system: Staphylococcus epidermidis; assay: Antimicrobial activity against Staphylococcus epidermidis 16/2 after 18 hrs by agar dilution method; type: functional; details: 16/2, 18 h; in short: as §1
Enterococcus faecalis [11] = assay: Antimicrobial activity against Enterococcus faecalis 6 after 18 hrs by agar dilution method; details: Enterococcus faecalis, 6, 18 h
[12] = Octanol-water partition coefficient, log D of the compound at pH 7.4 by shake-flask method; type: physicochemical
In short: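 Octanol/water partition measured by shake-flask at pH 7.4.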

Streptococcus pneumoniae = assay: Antimicrobial activity against multidrug-resistant Streptococcus pneumoniae after 18 hrs by agar dilution method; type: functional
In short: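 Agar dilution on IsoSensitest agar supplemented with sheep blood (5% v/v), inoculum 10⁴ CFU/spot, against 21 multiresistant S. pneumoniae strains. MIC_50/90 in μg/mL taken as the minimum concentration inhibiting at least 50% or 90% of the strains.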

Haemophilus influenzae = assay: Antimicrobial activity against multidrug-resistant Haemophilus influenzae after 18 hrs by agar dilution method; type: functional
In short: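 Agar dilution on Haemophilus test medium, inoculum 10⁵ CFU/spot, against 21 multiresistant H. influenzae strains. MIC_50/90 in μg/mL taken as the minimum concentration inhibiting at least 50% or 90% of the strains.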

Moraxella catarrhalis = assay: Antimicrobial activity against multidrug-resistant Moraxella catarrhalis after 18 hrs by agar dilution method; type: functional
In short: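 Agar dilution on Mueller-Hinton agar supplemented with sheep blood (5% v/v), inoculum 10⁵ CFU/spot, against 20 multiresistant M. catarrhalis strains. MIC_50/90 in μg/mL taken as the minimum concentration inhibiting at least 50% or 90% of the strains.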

Staphylococcus aureus [13] = assay: Plasma shift, ratio of MIC for Staphylococcus aureus Smith in presence of mouse plasma to MIC for Staphylococcus aureus Smith in absence of mouse plasma; type: functional
In short: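 Agar dilution MICs against S. aureus Smith were run on BHI agar mixed 1:1 with mouse plasma and on plain BHI agar. The plasma shift is the MIC with plasma divided by the MIC on BHI agar alone.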

Row | SMILES | MIC (Escherichia coli [2]) | MIC [3] | MIC (Streptococcus pyogenes) | MNEC (Escherichia coli [6]) | MIC (Staphylococcus aureus [7]) | MIC (Staphylococcus aureus [8]) | MIC (Staphylococcus aureus [9]) | MIC [10] | MIC (Enterococcus faecalis [11]) | logD [12] | ED50 (Staphylococcus aureus [1]) | MIC50 (Staphylococcus aureus [4]) | MIC90 (Staphylococcus aureus [4]) | MIC50 (Enterococcus faecalis [5]) | MIC90 (Enterococcus faecalis [5]) | MIC50 (Enterococcus faecium) | MIC90 (Enterococcus faecium) | further results
1 | CN[C@H](CC(C)C)C(=O)N[C@H]1C(=O)N[C@@H](CC(N)=O)C(=O)N[C@H]2C(=O)N[C@H]3C(=O)N[C@H](C(=O)N[C@H](C(=O)O)c4cc(O)cc(O)c4-c4cc3ccc4O)[C@H](O)c3ccc(c(Cl)c3)Oc3cc2cc(c3O[C@@H]2O[C@H](CO)[C@@H](O)[C@H](O)[C@H]2O[C@H]2C[C@](C)(N)[C@H](O)[C@H](C)O2)Oc2ccc(cc2Cl)[C@H]1O [VANCOMYCIN] | > 64 µg/mL | > 64 µg/mL | 1 µg/mL (≈ 0.69 µM) | – | – | – | – | – | – | – | 1.5 mg/kg | 2 µg/mL (≈ 1.38 µM) | 4 µg/mL (≈ 2.76 µM) | 2 µg/mL (≈ 1.38 µM) | 256 µg/mL (≈ 177 µM) | 256 µg/mL (≈ 177 µM) | > 256 µg/mL | –
2 | COc1cc(O)c2c(c1C)C(=O)OCC(=O)NCC(=S)N[C@H](c1nc(C)no1)CSC2 | > 64 µg/mL | 4 µg/mL (≈ 8.57 µM) | – | 0.001 µg/mL | 0.5 µg/mL (≈ 1.07 µM) | 1 µg/mL (≈ 2.14 µM) | 0.5 µg/mL (≈ 1.07 µM) | < 0.12 µg/mL | 0.5 µg/mL (≈ 1.07 µM) | 2.32 | 25 mg/kg | – | – | – | – | – | – | –
3 | CC(=O)NC[C@H]1CN(c2ccc(N3CCOCC3)c(F)c2)C(=O)O1 [LINEZOLID] | – | – | – | – | – | – | – | – | – | – | – | 1 µg/mL (≈ 2.96 µM) | 2 µg/mL (≈ 5.93 µM) | 2 µg/mL (≈ 5.93 µM) | 2 µg/mL (≈ 5.93 µM) | 1 µg/mL (≈ 2.96 µM) | 2 µg/mL (≈ 5.93 µM) | MIC50 (Streptococcus pneumoniae): 1 µg/mL (≈ 2.96 µM); MIC90 (Streptococcus pneumoniae): 2 µg/mL (≈ 5.93 µM); MIC50 (Haemophilus influenzae): 8 µg/mL (≈ 23.7 µM); MIC90 (Haemophilus influenzae): 16 µg/mL (≈ 47.4 µM); MIC50 (Moraxella catarrhalis): 8 µg/mL (≈ 23.7 µM); MIC90 (Moraxella catarrhalis): 16 µg/mL (≈ 47.4 µM)
4 | COc1cc(O)c2c(c1C)C(=O)OCCCCC(=S)N[C@H](c1nc(C)no1)CSC2 | > 64 µg/mL | 0.5 µg/mL (≈ 1.11 µM) | 0.25 µg/mL (≈ 0.554 µM) | 0.004 µg/mL | 0.06 µg/mL (≈ 0.133 µM) | 0.12 µg/mL (≈ 0.266 µM) | 0.06 µg/mL (≈ 0.133 µM) | 0.01 µg/mL (≈ 0.0221 µM) | 0.25 µg/mL (≈ 0.554 µM) | 3.09 | > 25 mg/kg | 1 µg/mL (≈ 2.21 µM) | 1 µg/mL (≈ 2.21 µM) | 4 µg/mL (≈ 8.86 µM) | 4 µg/mL (≈ 8.86 µM) | 8 µg/mL (≈ 17.7 µM) | 8 µg/mL (≈ 17.7 µM) | Ratio (Staphylococcus aureus [13]): 8; MIC50 (Streptococcus pneumoniae): 1 µg/mL (≈ 2.21 µM); MIC90 (Streptococcus pneumoniae): 2 µg/mL (≈ 4.43 µM); MIC50 (Haemophilus influenzae): 8 µg/mL (≈ 17.7 µM); MIC90 (Haemophilus influenzae): 16 µg/mL (≈ 35.4 µM); MIC50 (Moraxella catarrhalis): 2 µg/mL (≈ 4.43 µM); MIC90 (Moraxella catarrhalis): 2 µg/mL (≈ 4.43 µM)

Now from value to compound, other results behind:

Row | MIC (Escherichia coli [2]) | MIC [3] | MIC (Streptococcus pyogenes) | MNEC (Escherichia coli [6]) | MIC (Staphylococcus aureus [7]) | MIC (Staphylococcus aureus [8]) | MIC (Staphylococcus aureus [9]) | MIC [10] | MIC (Enterococcus faecalis [11]) | logD [12] | SMILES | ED50 (Staphylococcus aureus [1]) | MIC50 (Staphylococcus aureus [4]) | MIC90 (Staphylococcus aureus [4]) | MIC50 (Enterococcus faecalis [5]) | MIC90 (Enterococcus faecalis [5]) | MIC50 (Enterococcus faecium) | MIC90 (Enterococcus faecium) | further results
5 | 64 µg/mL (≈ 128 µM) | 2 µg/mL (≈ 4 µM) | < 0.12 µg/mL | 0.005 µg/mL | 0.12 µg/mL (≈ 0.24 µM) | < 0.12 µg/mL | < 0.12 µg/mL | < 0.12 µg/mL | 0.12 µg/mL (≈ 0.24 µM) | 2.18 | COc1cc(O)c2c(c1Br)C(=O)OCCCCC(=O)N[C@H](c1nc(C)no1)CSC2 | 25 mg/kg | – | – | – | – | – | – | Ratio (Staphylococcus aureus [13]): 4
6 | 64 µg/mL | 4 µg/mL | 0.25 µg/mL | 0.002 µg/mL | 0.12 µg/mL | 0.5 µg/mL | 0.12 µg/mL | < 0.12 µg/mL | < 0.12 µg/mL | 1.89 | COc1cc(O)c2c(c1Cl)C(=O)OCCCCC(=S)N[C@H](c1nc(CN)no1)CSC2.Cl | 6 mg/kg | – | – | – | – | – | – | –
7 | > 64 µg/mL | 0.25 µg/mL (≈ 0.47 µM) | 0.12 µg/mL (≈ 0.226 µM) | 0.05 µg/mL | 0.12 µg/mL (≈ 0.226 µM) | 0.25 µg/mL (≈ 0.47 µM) | < 0.12 µg/mL | < 0.12 µg/mL | < 0.12 µg/mL | 2.61 | COc1cc(O)c2c(c1Br)C(=O)OCC(=O)NCC(=S)N[C@H](c1nc(C)no1)CSC2 | 12.5 mg/kg | – | – | – | – | – | – | –
